Measured values taken from paper PMC11227858 (Drug Design, Development and Therapy, 2024).
“Also recorded” adds a separate entry of the source.

Tests used:
[1] = assay type: in vivo, human
Safety evaluation = assay type: in vivo, human
Procedure, shortened: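 Adults with chronic musculoskeletal non-cancer pain received one 2-min IV injection in a single-centre, open-label, ascending-dose design, with a 2-person 0.75 mg pretest. Monitoring covered vital signs to 72 h, SpO2 to 8 h, Holter from −30 min to 24 h, ECG at 48/72 h, 72 h labs, and injection-site checks to 6 h. AEs were graded by system/severity and drug relation; groups compared by Fisher's exact or chi-square.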

For `COc1ccsc1CNCC[C@@]1(c2ccccn2)CCOC2(CCCC2)C1` [Oliceridine, [(3-methoxythiophen-2-yl)methyl]({2-[(9R)-9-(pyridin-2-yl)-6-oxaspiro-[4.5]decan-9-yl]ethyl})amine], the “Participants achieving Cmax approximately 2 minutes post-administration” value ([1]; 0.75 mg group (11 of 12)) was 91.7%, the “Participants reaching Cmax around 5 minutes” value ([1]; 0.75 mg group (one participant)) was 8.3% and the “Participants attaining peak concentration at about 2 min” value ([1]; 1.5 mg group (9 of 10)) was 90%. The “Participants attaining peak concentration at about 3 min” value ([1]; 1.5 mg group (one participant, intravenous line blockage)) was 10%, the “Participants attaining peak at around 10 min” value ([1]; 3.0 mg group (1 participant)) was 10% and the “Participants attaining peak at about 2 min” value ([1]; 3.0 mg group (4 of 10)) was 40%. The “Participants attaining peak at approximately 5 min” value ([1]; 3.0 mg group (5 participants)) was 50%, the Tmax ([1]; human, plasma, iv) was 2.04 to 4.98 min and the half-life ([1]; human, plasma, iv) was 111 to 125 min. For the same molecule, the Safety and tolerability (Safety evaluation; Chinese patients with chronic non-cancer pain, 0.75 mg to 3.0 mg) was “safe and well tolerated”, the “TEAEs leading to discontinuation of the study” value (Safety evaluation; all doses) was “none of the TEAEs led to discontinuation of the study” and the “Severe TEAEs” value (Safety evaluation; all doses, 32 participants) was “no reports of severe TEAEs”. For the same molecule, the “Serious adverse events (SAEs)” value (Safety evaluation; single IV dose 0.75-3.0 mg, 32 participants) was “no serious adverse events were observed; also recorded: No SAEs were reported”.
